In ChEMBL document CHEMBL1135426, “Synthesis, receptor potency, and selectivity of halogenated diphenylpiperidines as serotonin 5-HT2A ligands for PET or SPECT brain imaging” (J Med Chem, 2002) one finds Ki data, which are given here for six compounds.

The target of test [1] is T1, Adrenergic receptor alpha-1 (Rattus norvegicus, UniProt P15823+P23944+P43140).
T1 sequence (P15823 whole entry): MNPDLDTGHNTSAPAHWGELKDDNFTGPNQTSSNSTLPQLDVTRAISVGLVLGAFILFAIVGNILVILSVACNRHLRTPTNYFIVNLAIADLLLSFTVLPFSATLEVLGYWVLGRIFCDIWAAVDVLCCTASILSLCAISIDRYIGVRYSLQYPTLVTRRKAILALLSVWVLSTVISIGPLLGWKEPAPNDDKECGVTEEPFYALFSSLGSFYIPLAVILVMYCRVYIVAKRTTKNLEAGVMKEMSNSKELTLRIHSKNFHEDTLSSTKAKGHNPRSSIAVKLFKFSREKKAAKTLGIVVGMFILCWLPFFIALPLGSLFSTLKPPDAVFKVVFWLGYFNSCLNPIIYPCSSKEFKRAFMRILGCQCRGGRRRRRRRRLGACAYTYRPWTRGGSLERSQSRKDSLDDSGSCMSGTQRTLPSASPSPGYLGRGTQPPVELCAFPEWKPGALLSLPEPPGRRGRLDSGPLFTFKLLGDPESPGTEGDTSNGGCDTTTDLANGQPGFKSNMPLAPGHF
T1 sequence (P23944 whole entry): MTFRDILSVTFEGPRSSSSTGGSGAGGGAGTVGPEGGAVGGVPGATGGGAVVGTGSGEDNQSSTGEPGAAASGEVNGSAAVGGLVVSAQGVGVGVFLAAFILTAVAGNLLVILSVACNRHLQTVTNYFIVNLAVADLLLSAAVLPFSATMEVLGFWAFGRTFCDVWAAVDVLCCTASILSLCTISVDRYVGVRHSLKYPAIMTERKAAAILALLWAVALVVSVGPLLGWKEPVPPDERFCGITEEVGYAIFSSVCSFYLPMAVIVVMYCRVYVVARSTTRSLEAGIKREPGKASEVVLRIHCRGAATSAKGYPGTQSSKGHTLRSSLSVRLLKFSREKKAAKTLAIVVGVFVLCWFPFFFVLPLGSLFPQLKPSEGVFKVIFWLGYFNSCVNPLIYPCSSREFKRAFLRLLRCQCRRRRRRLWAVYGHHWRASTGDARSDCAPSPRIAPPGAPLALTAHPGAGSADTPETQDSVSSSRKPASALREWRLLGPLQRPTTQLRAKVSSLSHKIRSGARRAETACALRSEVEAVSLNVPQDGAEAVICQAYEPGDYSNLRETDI
T1 sequence (P43140 whole entry): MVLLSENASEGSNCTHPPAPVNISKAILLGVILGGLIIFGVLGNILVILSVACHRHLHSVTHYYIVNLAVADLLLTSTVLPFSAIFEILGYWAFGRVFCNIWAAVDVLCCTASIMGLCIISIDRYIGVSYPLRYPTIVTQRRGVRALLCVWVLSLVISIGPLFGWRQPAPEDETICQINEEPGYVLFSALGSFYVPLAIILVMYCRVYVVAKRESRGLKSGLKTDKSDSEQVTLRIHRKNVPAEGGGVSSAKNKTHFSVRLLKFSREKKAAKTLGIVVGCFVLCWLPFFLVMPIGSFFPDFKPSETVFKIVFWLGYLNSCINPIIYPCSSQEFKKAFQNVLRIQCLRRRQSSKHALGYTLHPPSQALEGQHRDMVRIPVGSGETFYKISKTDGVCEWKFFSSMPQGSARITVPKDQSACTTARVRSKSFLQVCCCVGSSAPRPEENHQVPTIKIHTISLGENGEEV
The test can be described thus: Binding affinity (Ki) at Alpha-1 adrenergic receptor using rat brain cells with prazosin (0.20 nM) as a radioligand and […] as a blank agent. The class given is cell-based. The method, boiled down:
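Whole rat brain homogenate (excluding cerebellum) incubated with 0.20 nM [3H]prazosin, 30 °C, 30 min. Nonspecific binding defined with 2 µM phentolamine. Filtration harvest, tritium counted by scintillation. Screened at 1 and 10 µM; ≥6 concentrations if ≥30% inhibition at 1 µM. IC50 from curve fit, converted to Ki by Cheng-Prusoff using the radioligand Kd.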

Test [2] has as its target T1, Adrenergic receptor alpha-1. The test can be described thus: Binding affinity at Alpha-1 adrenergic receptor using rat forebrain cells with prazosin (0.20 nM) as radioligand and […] as blank agent.
For test [3] the target is unchanged. The experiment in a line: Binding affinity (Ki) at Alpha-1 adrenergic receptor using rat forebrain cells with prazosin (0.20 nM) as a radioligand and […] as a blank agent.

Take `O=C(c1ccc(F)cc1)C1CCN(CCc2cccc(I)c2)CC1`: in test [1], the Ki is 4.92 nM.

On to `OC(c1ccc(F)cc1)C1CCN(CCc2ccc(F)cc2)CC1` (stereo unspecified), for which the inhibition constant Ki in test [2] is 303 nM. `O=C(c1ccc(F)cc1)C1CCN(CCc2ccc(I)cc2)CC1` gave an inhibitory constant (Ki) in test [3] of 26.1 nM. That is a double-digit nanomolar value. In turn, `O=C(c1ccc(F)cc1)C1CCN(CCc2ccccc2I)CC1` showed a Ki in test [2] of 24.8 nM. That is a double-digit nanomolar value. As to `OC(c1ccc(F)cc1)C1CCN(CCc2ccccc2I)CC1` (stereo unspecified), the Ki in test [3] is recorded as 108 nM.

The compound `O=C(c1ccc(F)cc1)C1CCN(CCc2ccc(F)cc2)CC1` showed an inhibitory constant (Ki) in test [2] of 33.6 nM.
